An excerpt weighted towards active compounds, which were near 6.4% of everything screened.
Ecoli tolC – blocks growth of E. coli BW25113 tolC mutant; OD615; AID 573; growth inhibition, % at 10 µM (by protocol); 2.2% of 65,000 active;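 active = growth inhibition at or above a cutoff equal to the mean over every tested compound plus 3 SD, cut at about 60% in these data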;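 note: growth measured after 20 h incubation at 37 °C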
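Test system – E. coli BW25113 ΔtolC::kan, tolC deletion mutant strain · Detection – OD at 615 nm · Buffer or medium – LB with kanamycin 50 µg/mL · Times – 20 h compound exposure of bacteria at 37 °C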
Fibroblast inh – blocks proliferation of human lung fibroblasts | LL 47 human lung fibroblast viability, ATP luminescence; hits give low values | viability, % at 10 µM | 1.1% of 85,000 active | AID 719;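 active = viability at or below 50% in the single dose screen; inactive = viability above 50%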;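 note: compound exposure lasted 72 h before the ATP readout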
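test system = LL 47 human lung fibroblasts | amount = 1,150 fibroblasts seeded per well | medium = 15% FBS in IMEM | times = overnight cell rest, 72 h compound treatment at 37 °C | measured by = CellTiter-Glo luminescence measuring cellular ATP | read-out = viability percentage against median untreated-cell control | benchmarks = cell-only wells, no compound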
Jurkat viability – reduces viability or proliferation of Jurkat cells | Jurkat E6.1 viability, ATP luminescence, 48 h | 1.2% of 56,000 active | inhibition, % at 4 µM;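 active = inhibition above the mean inhibition of all tested compounds plus 3 SD, cut at about 28% in these data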
HUVEC inhibit – human endothelial cell proliferation inhibition | HUVEC proliferation, CellTiter-Glo luminescence, 72 h; hits give low values | viability, % at 10 µM (by protocol) | 1.1% of 86,000 active;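 active = viability at or below 30%; inactive = viability above 30%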
Ecoli WT expand – E. coli BW25113 growth inhibition, expanded screen | OD600 absorbance | growth inhibition, % at 100 µM | 0.15% of 98,000 active;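 active = growth inhibition above about 50% at one test dose, limit read from the data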;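 note: growth measured after 20 h incubation at 37 °C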
H69AR growth 86K – growth inhibitors of human H69AR lung tumor cells | 6% of 85,000 active | H69AR lung tumor viability, ATP luminescence, 72 h; hits give low values | viability, % at 10 µM | AID 598;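 active = viability at or below 40%; inactive = viability above 40%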;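 note: multidrug resistant small cell line overexpressing MRP-1 efflux transporter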
Of the large screens only hits and unclear results are named; the others gave an inactive call.

COc1ccc(OC)c(C2CC(c3c(-c4ccccc4)c4cc(Cl)ccc4[nH]c3=O)=NN2S(C)(=O)=O)c1 (centres undefined)	none (no result: Ecoli tolC, Fibroblast inh, Jurkat viability, HUVEC inhibit, H69AR growth 86K)
Cn1c(C(=O)NCCN2CCOCC2)cc2c(=O)n(C)c3ccccc3c21	none
COc1ccc(OC)c(/C=N/NC(=O)CC2C(=O)NN=C2C)c1 (centres undefined)	none (no result: Ecoli tolC, Fibroblast inh, Jurkat viability, HUVEC inhibit, H69AR growth 86K)
COc1ccc(NC(=O)c2ccc3c(c2)OCO3)cc1Cl	none
O=c1oc2ccccc2n1CSC1=NCCS1	H69AR growth 86K 21
O=C(Nc1ccccc1C(=O)NCC1CCCO1)c1ccc(Cl)cc1Cl (centres undefined)	none (no result: Ecoli tolC, Fibroblast inh, Jurkat viability, HUVEC inhibit, H69AR growth 86K)
COc1ccc(C2C3=C(Nc4ncnn42)c2ccccc2CCC3)cc1 (centres undefined)	none (no result: Jurkat viability)
N#CC1=C(N)C(C#N)(C#N)C(c2ccncc2)C2CN(C(=O)OCc3ccccc3)CC=C12 (centres undefined)	H69AR growth 86K 7.7 (no result: Ecoli tolC, Jurkat viability, Ecoli WT expand)
Cn1c(C(=O)NCc2cccs2)cc2c(=O)n(C)c3ccccc3c21	H69AR growth 86K 40
Cc1cc(CNC(=O)Cc2c(F)cccc2Cl)nn1C	none
O=c1nc(N2CCCCCC2)nc(N2CCCCCC2)[nH]1	none (no result: Ecoli tolC, Fibroblast inh, Jurkat viability, HUVEC inhibit, H69AR growth 86K)
Cn1c(-c2c(N)n(CCCc3ccccc3)c3nc4ccccc4nc23)nc2ccccc21	H69AR growth 86K 23.4 (no result: Ecoli tolC, Jurkat viability)
O=C(C1CCC(CNS(=O)(=O)c2cccc3nsnc23)CC1)N1CC=C(c2ccccc2)CC1 (centres undefined)	H69AR growth 86K 39 (no result: Ecoli tolC, Jurkat viability)
CCOc1cc(-c2c(C#N)c(N)nc3c2CCCC3)ccc1O	none
Cn1cnc([N+](=O)[O-])c1Nc1ccc(O)cc1	none (no result: Ecoli tolC, Jurkat viability)
CN(C)Cc1ccc(O)c(CCc2ccccc2)n1	none (no result: Fibroblast inh, HUVEC inhibit, H69AR growth 86K)
CCC(Oc1ccccc1)C(=O)Nc1ccc(-c2nnc(-c3ccco3)o2)cc1 (centres undefined)	Ecoli tolC 66
CC(=O)Nc1ccc(S(=O)(=O)Nc2cccc(-c3nc4ccccc4o3)c2)cc1	none (no result: Ecoli tolC, Jurkat viability)
CCOC(=O)C1CCCN(C(=O)c2cc3c(-c4cccc(OC)c4)nn(C)c3s2)C1 (centres undefined)	Jurkat viability 79, H69AR growth 86K 22
COc1ccccc1CNC(=O)c1oc2ccc(S(=O)(=O)N3CCCC3)cc2c1C	none
Cc1ccc(OCC(=O)Nc2oc(-c3ccccc3)c(-c3ccccc3)c2C#N)cc1	H69AR growth 86K 28.4 (no result: Ecoli tolC, Jurkat viability, Ecoli WT expand)
O=C(NC1CCCCC1)C1CCC(CNS(=O)(=O)c2cccc3nsnc23)CC1 (centres undefined)	none (no result: Ecoli tolC, Jurkat viability)
CCOC(=O)COc1ccc2nsnc2c1	none (no result: Fibroblast inh)
COc1cccc(/C=C2\C(=O)C(=O)c3ccccc32)c1	H69AR growth 86K 5.3 (no result: Ecoli tolC, Jurkat viability)
CCCSc1nc(NCc2ccco2)c2c3c(sc2n1)COC(C)(C)C3	H69AR growth 86K 34 (no result: Ecoli tolC, Jurkat viability)
CCn1cc(C(=O)OC(C)C(=O)Nc2c(C)n(C)n(-c3ccccc3)c2=O)c(=O)c2ccc(C)nc21 (centres undefined)	Ecoli tolC 98.8
CC(=O)NS(=O)(=O)c1ccc(NC(=S)NC(=O)c2ccco2)cc1	none (no result: Ecoli tolC, Fibroblast inh, Jurkat viability, HUVEC inhibit, H69AR growth 86K)
O=C(c1ccco1)N1CCN(c2nc(C3CC3)nc3sc4c(c23)CCCC4)CC1	Ecoli tolC 77
Cc1[nH]nc(-c2ccc(O)cc2O)c1-c1ccc(Cl)cc1	Ecoli tolC 100.0
O=C(c1ccncc1)N(Cc1cc2ccccc2[nH]c1=O)C1CCCCC1	Jurkat viability 46.8
Cc1cccnc1Nc1nc(-c2ccc(O)cc2O)cs1	Ecoli tolC 100.0, HUVEC inhibit 13.7, H69AR growth 86K 8.0
Cc1cc(NCC(C)C)n2ncnc2n1	none (no result: Ecoli tolC, Jurkat viability)
CC1CCN(S(=O)(=O)c2ccc3c(c2)oc(=O)n3CC(=O)N2CCc3ccccc3C2)CC1	H69AR growth 86K 18 (no result: Ecoli tolC, Jurkat viability)
FC(F)Sc1ccc(NC(=S)NCC2CCCCC2)cc1	H69AR growth 86K 5.1 (no result: Ecoli tolC, Jurkat viability)
CCc1nc2ccccc2c(C(=O)OCC(=O)Nc2cccc(S(=O)(=O)N3CCOCC3)c2)c1C	H69AR growth 86K 22 (no result: Ecoli tolC, Jurkat viability)
CCn1cc(SCC(=O)Nc2cc(C)on2)c2ccccc21	none
NS(=O)(=O)c1ccc(Nc2nc(-c3ccc(O)cc3O)cs2)cc1	none (no result: Ecoli tolC, Jurkat viability)
CCc1nc2ccccc2c(C(=O)OCC(=O)Nc2ccc(S(=O)(=O)N3CCOCC3)cc2)c1C	H69AR growth 86K 28
C=CCN(CC=C)c1cnn(-c2nc3ccccc3[nH]2)c(=O)c1Cl	none (no result: Ecoli tolC, Fibroblast inh, Jurkat viability, HUVEC inhibit, H69AR growth 86K)
CCC(=O)Nc1nc2ccccc2n1Cc1ccc(C)cc1	Jurkat viability 76 (no result: Fibroblast inh, HUVEC inhibit, H69AR growth 86K)
COC(=O)c1[nH]c2cccc(OC)c2c1NC(=O)CCN1CCN(c2cccc(Cl)c2)CC1	none
Cc1ccc(C(=O)Nc2ccccc2C(=O)N2CC3(C)CC2CC(C)(C)C3)cc1 (centres undefined)	none (no result: Ecoli tolC, Jurkat viability)
COc1ccccc1CNc1nc2ccccc2n1CCN1CCCCC1	H69AR growth 86K 36
Cc1nn(C)c(C)c1NC(=O)CSc1nc(Cc2ccccc2)nc2c1cnn2-c1ccccc1	H69AR growth 86K 5.3 (no result: Ecoli WT expand)
CCCN(CCC)CCNC(=O)c1cc2c(=O)n(C)c3ccccc3c2n1C	none
COC(=O)CCC(=O)COc1ccccc1C#N	none
O=C(CSc1nnc(-c2ccccc2Cl)o1)Oc1ccc(Br)cc1	none (no result: Ecoli tolC, Jurkat viability, Ecoli WT expand)
O=c1cc(N2CCc3ccccc32)[nH]c(=O)n1-c1ccc(Br)cc1	none (no result: Ecoli tolC, Jurkat viability)
c1ccc(Nc2nc(-c3cccnc3)cs2)nc1	none
O=C(Cn1nnc(-c2ccccc2)n1)OCc1ccccc1	none (no result: Fibroblast inh, HUVEC inhibit, H69AR growth 86K)
Cc1ccc(Cl)cc1N1CCN(Cc2nnnn2Cc2ccco2)CC1	Ecoli tolC 65
CCC(c1nnnn1Cc1ccco1)N1CCN(c2cc(Cl)ccc2C)CC1 (centres undefined)	none
COc1ccc(-c2c/c(=N\c3nc(-c4ccccc4)c(C)s3)c3ccccc3o2)cc1O	Fibroblast inh 40, H69AR growth 86K 31 (no result: Ecoli tolC, Jurkat viability)
CCOC(=O)N1CCN(c2nc3ccccc3nc2C(C#N)S(=O)(=O)c2ccc(C)cc2)CC1 (centres undefined)	Ecoli tolC 77
Cc1ccc(SCC(=O)Nc2cccc(-c3nnc(-c4ccco4)o3)c2)cc1	none (no result: Ecoli tolC, Fibroblast inh, Jurkat viability, HUVEC inhibit, H69AR growth 86K)
Cc1ccc(-c2nnn(CC(=O)N(Cc3cccs3)C(C(=O)NC3CCCC3)c3ccncc3)n2)cc1 (centres undefined)	H69AR growth 86K 29 (no result: Ecoli tolC, Jurkat viability, Ecoli WT expand)
COc1ccc(CNC(=O)NC2CCCCC2)cc1	none
